Published values from different studies.
Each line is one published result; the experiments were not run side by side. pIC50, pKi: −log10 of the molar value.
Action: inhibitor
CYP1A2: Cytochrome P450 1A2 (CYP1A2, Homo sapiens, UniProt P05177)
SLCO1B1: Solute carrier organic anion transporter family member 1B1 (SLCO1B1, Homo sapiens, UniProt Q9Y6L6)

`CSc1ccccc1C(=O)NCCn1cc(C(=O)NCc2cccc(C)n2)c(=O)c2cc3c(cc21)OCO3` gave a pIC50 of < 4.00 (CYP1A2; enzyme activity; human, liver microsomes; 20 min, without NADPH, with preincubation).
`CC(C)(O)[C@@H]1CC[C@](C)([C@H]2[C@@H](O)C[C@@]3(C)[C@@H]4C[C@H](O[C@@H]5O[C@H](CO)[C@@H](O)[C@H](O)[C@H]5O)[C@H]5C(C)(C)[C@@H](O[C@@H]6OC[C@@H](O)[C@H](O)[C@H]6O)CC[C@@]56C[C@@]46CC[C@]23C)O1` has a pIC50 of < 3.70 (CYP1A2; enzyme activity; human, liver microsomes).
With `CSc1ccccc1C(=O)NCCn1cc(C(=O)NCc2cccc(C)n2)c(=O)c2cc3c(cc21)OC(F)(F)O3` the pIC50 was < 4.00 (CYP1A2; enzyme activity; human, liver microsomes; 20 min, without NADPH, with preincubation).
`O=C(CCCCCCC(=O)Nc1ccccc1)NO` gave a pIC50 of 5.14 (CYP1A2; enzyme activity, fluorescence).
For `CC[C@H](C)[C@@H]([C@@H](CC(=O)N1CCC[C@H]1[C@H](OC)[C@@H](C)C(=O)N[C@@H](Cc1ccccc1)C(=O)NCCCO)OC)N(C)C(=O)[C@@H](NC(=O)[C@H](C(C)C)N(C)C)C(C)C`, the pKi was 4.66 (Cytochrome P450 3A4 (CYP3A4, Homo sapiens, UniProt P08684); enzyme activity).
For `NC/C(=C\F)COc1cccc(Cn2c(=S)[nH]c(=O)c3[nH]cnc32)c1`, the inhibition was < 50% (SLCO1B1; transporter uptake; 30 µM).
For `CC(=O)O[C@H]1[C@H](O[C@H]2CC[C@]34C[C@]35CC[C@]3(C)[C@@H]([C@@]6(C)CC[C@@H](C(C)(C)O)O6)[C@@H](O)C[C@@]3(C)[C@@H]5C[C@H](O[C@@H]3O[C@H](CO)[C@@H](O)[C@H](O)[C@H]3O)[C@H]4C2(C)C)OC[C@@H](OC(C)=O)[C@@H]1O`, the pIC50 was < 3.70 (CYP1A2; enzyme activity; human, liver microsomes).
The pIC50 of `O=C(O)COc1cccc(-c2nc(Nc3ccc4[nH]ncc4c3)c3ccccc3n2)c1` is reported as 6.41 (SLCO1B1; transporter uptake, radiometric).
